The subject of test [1] is RBCs. As to the kind of experiment: Hemolytic activity against human red blood cells at 100 ug/ml. It counts as functional, Erythrocyte. The procedure, abridged:
(§1)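 Human erythrocytes exposed to peptide. Hemolysis expressed as % relative to lysis by 0.2% Triton X-100.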

A further test has as its system PC-3. The experiment in a line: Antitumor activity against human PC3 cell line. The test is classed as functional, cell-based.
The subject of another test is NCI-H630. As to the kind of experiment: Antitumor activity against human NCI-H630 cell line. The test is classed as functional, cell-based.
Test [2] relates to RBCs. The experiment in a line: Hemolytic activity against human red blood cells at 400 ug/ml. The test is classed as functional, Erythrocyte. The procedure, abridged:
as §1

Another test deals with MCF10. As to the kind of experiment: Antitumor activity against human MCF10a cell line.
The next test relates to SK-OV-3. The experiment in a line: Antitumor activity against human SKOV3 cell line. The test is classed as functional, cell-based.
In the next test the test system is MCF7. The experiment in a line: Antitumor activity against human MCF7 cell line. It counts as functional, cell-based.
For test [3], the system named is RBCs. As to the kind of experiment: Hemolytic activity against human red blood cells at 300 ug/ml. It counts as functional, Erythrocyte. The procedure, abridged:
as §1

Test [4] has as its system RBCs. The experiment in a line: Hemolytic activity against human red blood cells at 200 ug/ml. It counts as functional, Erythrocyte. The procedure, abridged:
as §1

The test system of the next test is MKN-45. As to the kind of experiment: Antitumor activity against human MKN45 cell line. The test is classed as functional, cell-based.
The subject of a further test is HCT-116. As to the kind of experiment: Antitumor activity against human HCT116 cell line. It counts as functional, cell-based.
The subject of a further test is A549. As to the kind of experiment: Antitumor activity against human A549 cell line.
Another test has as its system A498. The experiment in a line: Antitumor activity against human A498 cell line.
A further test has as its system SK-MEL-2. As to the kind of experiment: Antitumor activity against human SK-MEL-2 cell line. It counts as functional, cell-based.

Where a SMILES comes first, the peptide text is derived from it.

Consider H-FLGALFKWASK-OH, for which the Activity in the test on RBCs [1] came to 6.21%; in the test with RBCs [2] it was 6.67%; in the test on RBCs [3], 6.36%; with RBCs [4] it was 6.36%. Besides, the IC50 in the test with PC-3 stood at 137 µM; in the test with NCI-H630 it was 102 µM; with MCF10 it was 343 µM; with SK-OV-3 it was 119 µM; in the test on MCF7 it was 157 µM; with MKN-45 it was 113 µM. Moreover, the results for the IC50 with HCT-116, in the test with A549 and in the test with A498 were 114 µM, 330 µM and 169 µM, respectively. Besides, the IC90 came out at 195 µM in the test with PC-3; 117 µM in the test on NCI-H630; 166 µM in the test on SK-OV-3; 229 µM with MCF7 (read-out: IC90); 151 µM in the test with MKN-45; 170 µM in the test on HCT-116.

`CC(=O)O[C@H]1C(=O)[C@@]2(C)[C@H]([C@H](OC(=O)c3ccccc3)[C@]3(O)C[C@H](OC(=O)[C@H](O)[C@@H](NC(=O)c4ccccc4)c4ccccc4)C(C)=C1C3(C)C)[C@]1(OC(C)=O)CO[C@@H]1C[C@@H]2O` [PACLITAXEL]: the IC90 is 0.037 µM in the test on SK-MEL-2; 0.832 µM in the test on PC-3; 0.372 µM with NCI-H630; 0.071 µM in the test with SK-OV-3; 0.015 µM in the test on MCF7 (read-out: IC90); 0.204 µM in the test on MKN-45. For the same compound, the IC90 with HCT-116 was found to be 0.008 µM; in the test on A549 it was 0.041 µM; with A498 it was 0.229 µM. The compound further showed an IC50 with SK-OV-3 of 0.005 µM.

The compound H-FLGALFKVASKVL-OH displayed an Activity with RBCs [1] of 25.8%.

Regarding H-FLGALFKVASK-OH, the Activity in the test on RBCs [1] amounted to 6.06%; with RBCs [2] it was 6.21%; in the test on RBCs [3], 6.06%; with RBCs [4] it was 6.06%.

In the case of H-FLGWLFKVASK-OH, the Activity in the test on RBCs [1] amounted to 6.52%; with RBCs [2], 9.24%; with RBCs [3], 7.12%; in the test with RBCs [4] it was 6.82%. Also, the IC50 in the test with SK-MEL-2 is 23.5 µM; in the test on PC-3, 95.5 µM; with NCI-H630 it was 58.6 µM; with MCF10 it was 240 µM; in the test on SK-OV-3 it was 71.1 µM; in the test on MCF7 it was 59.6 µM. In addition, the IC50 turned out to be 63.8 µM with MKN-45, 23.5 µM with HCT-116, 82 µM with A549 and 56.5 µM with A498. Also, the IC90 in the test with SK-MEL-2 was 46.8 µM; with PC-3, 112 µM; with NCI-H630, 81.3 µM; with SK-OV-3, 89.1 µM; in the test with MCF7 (read-out: IC90), 110 µM; with MKN-45, 85.1 µM. Besides, the IC90 with HCT-116 was 56.2 µM; in the test with A549, 102 µM; with A498 it was 83.2 µM.

In the case of `CC[C@H](C)[C@H](NC(=O)[C@H](C)NC(=O)[C@H](CS)NC(=O)[C@H](CCCCN)NC(=O)[C@@H](NC(=O)[C@H](CO)NC(=O)[C@@H]1CCCN1C(=O)[C@H](CC(C)C)NC(=O)[C@@H](NC(=O)[C@H](CCCCN)NC(=O)[C@H](CO)NC(=O)[C@H](C)NC(=O)[C@@H](NC(=O)[C@H](CCCCN)NC(=O)[C@H](Cc1ccccc1)NC(=O)[C@H](CC(C)C)NC(=O)[C@H](C)NC(=O)CNC(=O)[C@H](CC(C)C)NC(=O)[C@@H](N)Cc1ccccc1)C(C)C)C(C)C)C(C)C)C(=O)N[C@H](C(=O)N[C@@H](CCCCN)C(=O)N[C@@H](CCCCN)C(=O)N[C@@H](CS)C(=O)O)[C@@H](C)O` (H-FLGALFKVASKVLPSVKCAITKKC-OH), the Activity in the test with RBCs [1] was found to be 6.8%. The IC50 in the test with SK-MEL-2 worked out at 18.6 µM; with PC-3 it was 17.1 µM; with NCI-H630 it was 16.4 µM; in the test with SK-OV-3, 15 µM; with MCF7, 72 µM; in the test on MKN-45 it was 13.7 µM. In addition, the IC50 amounted to 44.4 µM with HCT-116, 57.1 µM with A549 and 54.1 µM in the test with A498. The IC90 amounted to 18.2 µM in the test with SK-MEL-2; 22.9 µM in the test on PC-3; 25.1 µM in the test with NCI-H630; 23.4 µM in the test with SK-OV-3; 93.3 µM in the test with MCF7; 24 µM in the test with MKN-45. For the same compound, the IC90 in the test with HCT-116 and in the test with A549 was 89.1 µM in each case.

In general, IC50 refers to the concentration at which inhibition is half-maximal. A low value points to higher potency. As usually defined, the IC90 is the concentration at which the effect reaches the 90% level.

Source of the values: ChEMBL document CHEMBL1146866, “Structural determinants for the membrane interaction of novel bioactive undecapeptides derived from gaegurin 5” (J Med Chem, 2006).
